For assay [1], the system named is Mus musculus. In words: Antipsychotic activity in ip dosed albino lyka mouse assessed as reversal of apomorphine-induced mesh climbing response administered 10 mins prior to apomorphine challenge after 10 to 30 mins. Type of assay: functional. Summed up: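 Mice of either sex (26–38 g), six per group, habituated singly in a wire-mesh cage (13 cm diameter, 14 cm high). Compound, saline (control) or clozapine (positive control) given ip; apomorphine 2.5 mg kg^-1 ip 10 min later. Climbing was scored over 60 s in the mesh cage at 10, 15, 20, 25 and 30 min: 1 = one–three paws on mesh, 2 = all four. Three titrated dose levels.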

In assay [2] the test system is Mus musculus. The experiment in a line: Antipsychotic activity in ip dosed albino lyka mouse assessed as reversal of apomorphine-induced stereotype response administered 10 mins prior to apomorphine challenge after 10 to 30 mins. Type of assay: functional. Summed up: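 Mice of either sex (26–38 g) received vehicle, compound or clozapine (positive control), then apomorphine 2.5 mg kg^-1 after 10 min. Stereotypy was scored over 60 s in an inverted 500 ml beaker at 10, 15, 20, 25 and 30 min post-apomorphine: 1 = rearing, sniffing or grooming; 2 = licking or biting. Three dose levels, chosen by initial titration.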

Activity calls are given as the source filed them. The calls are words filed in the database; no cut-off is given here.

The source of these data is ChEMBL document CHEMBL1165883, “Synthesis, evaluation and computational studies on a series of acetophenone based 1-(aryloxypropyl)-4-(chloroaryl) piperazines as potential atypical antipsychotics” (2010).

As for `CC(=O)c1ccccc1OCCCN1CCN(Cc2ccc(Cl)cc2)CC1`, the ED50 with Mus musculus [1] came to 10 mg/kg. The same measure, in the same setting: the result for `CC(=O)c1ccccc1OCCCN1CCN(Cc2ccccc2Cl)CC1` reads 10.5 mg/kg. On to `CC(=O)c1ccccc1OCCCN1CCN(C(=O)c2ccc(Cl)cc2)CC1`, for which the outcome in the assay with Mus musculus [2] was Active. Also, the ED50 entry with Mus musculus [1] was “inactive”. Taken in the same sequence, the figures for `CC(=O)c1ccccc1OCCCN1CCN(C(=O)c2ccccc2Cl)CC1` were “Active” and “inactive”. For `CC(=O)c1ccc(OCCCN2CCN(Cc3ccccc3Cl)CC2)cc1`, in the assay on Mus musculus [1], the ED50 amounted to 23 mg/kg.

For `Clc1ccc(CN2CCN(Cc3ccc(Cl)cc3)CC2)cc1`, the Activity in the assay with Mus musculus [2] was 1.02. For the same compound, the ED50 in the assay with Mus musculus [1] was 10.5 mg/kg.

In the case of `CC(=O)c1ccc(OCCCN2CCN(C(=O)c3ccc(Cl)cc3)CC2)cc1`, the result in the assay on Mus musculus [2] was Active. In addition, in the assay with Mus musculus [1], the ED50 result is “inactive”.

Turning to `Clc1ccccc1CN1CCN(Cc2ccccc2Cl)CC1`, the Activity in the assay with Mus musculus [2] is on record as 0.86. The ED50 in the assay on Mus musculus [1] came out at 7.2 mg/kg. For the compound `CC(=O)c1ccc(OCCCN2CCN(Cc3ccc(Cl)cc3)CC2)cc1`, the ED50 with Mus musculus [1] came to 50 mg/kg.

As to `CC(=O)c1ccc(OCCCN2CCN(C(=O)c3ccccc3Cl)CC2)cc1`, the outcome with Mus musculus [2] was Active. Besides, the ED50 result in the assay with Mus musculus [1] was “inactive”.

A word on the ED50: it is the midpoint of the dose-response relation.
